# Laboratory results reported in ChEMBL document CHEMBL1126156, “Multivariate analysis by the minimum spanning tree method of the structural determinants of diphenylethylenes and triphenylacrylonitriles implicated in estrogen receptor binding, protein kinase C activity, and MCF7 cell proliferation” (J Med Chem, 1992).
# Assays:
# MCF7S [1] = experiment: Cytostatic activity against MCF-7 cell proliferation.; format: functional, Homo sapiens; set-up: concentration or dose not given beside the values
# How it was run: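 MCF-7 cells in phenol red-free charcoal-treated medium given 10⁻⁶ M E2 plus test compound (3–10 μM), 6 days of growth. DNA expressed as percent of E2-treated cells. IC30 is the concentration giving 30% inhibition. Percent inhibition taken at 10⁻⁵ M, or at 10⁻⁶ M in a second series. Means of two experiments.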
# MCF7S [2] = experiment: Agonistic activity in MCF-7 cell proliferation.; format: functional, Homo sapiens
# How it was run: (§1)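 MCF-7 cells grown in phenol red-free medium with 5% dextran-coated charcoal-treated serum, tested 10 pM to 1 μM. DNA content read after growth. Agonism expressed relative to the maximum response with E2 (=100%), whatever the concentration. EC50 (50% of maximum response) taken from two separate experiments.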
# Rattus norvegicus = species: Rattus norvegicus; experiment: Percent stimulation or inhibition of protein kinase C III activity for protamine sulfate in the presence of EGTA.; set-up: concentration or dose not given beside the values; details: values are per cent of control
# How it was run: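 Rat brain type III (α) PKC, purified, with protamine sulfate as substrate and 0.5 mM EGTA in place of Ca2+, phosphatidylserine and diolein; 5 mM magnesium acetate, 10 μM [32P]ATP. Most compounds at 10⁻⁴ M; percent of control activity.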
# [3] = target: T1, Protein kinase C, PKC; classical (Rattus norvegicus) (UniProt P05696+P68403+P63319); experiment: The percent stimulation or inhibition of protein kinase C III activity was determined for phosphatidylserine (PS) and diolein(PS+DO) in the presence of [Ca2+]; format: protein assay; set-up: concentration or dose not given beside the values; details: values are per cent of control
# How it was run: (§2)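 Type III (α) PKC purified from rat brain soluble fraction, assayed with calf thymus H1 histone, 0.1 mM Ca2+, 5 mM magnesium acetate, 10 μM [32P]ATP, 2 μg/mL phosphatidylserine plus 0.2 μg/mL diolein. Compounds mostly at 10⁻⁴ M; activity expressed as percent of control.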
# [4] = target: T1, Protein kinase C, PKC; classical (Rattus norvegicus); experiment: Percent stimulation or inhibition of protein kinase C III activity for phosphatidylserine (PS) in the presence of [Ca2+].; format: protein assay; set-up: concentration or dose not given beside the values; details: values are per cent of control
# How it was run: (§3)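 Purified type III (α) PKC from rat brain soluble fraction. Substrate calf thymus H1 histone with 0.1 mM Ca2+, 5 mM magnesium acetate, 10 μM [32P]ATP and 2 μg/mL phosphatidylserine, no diolein. Most compounds at 10⁻⁴ M, given as percent of control activity.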
# BT-20 [5] = experiment: (§4) Cytotoxic effect on ER-negative BT20 cell proliferation; format: functional, Homo sapiens; set-up: concentration or dose not given beside the values
# How it was run: (§5)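 ER-negative BT20 cells, no E2, test compound at 3–10 μM for 6 days. DNA read as percent of untreated control. IC30 is the concentration inhibiting growth by 30%; percent inhibition taken at 10⁻⁵ M. Means of two experiments, triplicate wells.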
# [6] = target: Estrogen receptor (Bos taurus) (UniProt Q9XSB5+P49884); experiment: Relative binding affinity for calf uterus estrogen receptor after 2 hr at 0 degree C; format: protein assay
# How it was run: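 Calf uterus cytosol ER incubated 2 h at 0 °C with [6,7-3H]-17β-estradiol and competitor. RBA given relative to estradiol (=100%), mean of at least four determinations.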
# MCF7S [7] = experiment: Antagonist activity against MCF-7 cell proliferation; format: functional, Homo sapiens
# How it was run: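 Phenol red-free MCF-7 cultures with 5% dextran-coated charcoal-treated serum, stimulated by 0.1 nM E2. Proliferation read as DNA content after 8 days relative to E2 alone. Percent antagonism is the inhibition at 10⁻⁶ M test compound versus 10⁻¹⁰ M E2. IC50 (50% of maximum response) from two separate experiments.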
# MCF7S [8] = experiment: Agonist activity against MCF-7 cell proliferation; format: functional, cell-based; details: Homo sapiens; how it was run: as §1
# [9] = target: T1, Protein kinase C, PKC; classical (Rattus norvegicus); experiment: (§6) Percent stimulation or inhibition of protein kinase C with [Ca2+] for phosphatidylserine and diolein(PS+DO); format: protein assay; set-up: concentration or dose not given beside the values; details: values are per cent of control; how it was run: as §2
# [10] = target: T1, Protein kinase C, PKC; classical (Rattus norvegicus); experiment: Percent stimulation or inhibition of protein kinase C with [Ca2+] for phosphatidylserine (PS); format: protein assay; how it was run: as §3
# BT-20 [11] = experiment: as §4; format: functional; details: Homo sapiens; how it was run: as §5
# [12] = target: T1, Protein kinase C, PKC; classical (Rattus norvegicus); experiment: as §6; format: protein assay; details: values are per cent of control; how it was run: as §2
Compound,Inhibition (MCF7S [1]),Agonism (MCF7S [2]),residual activity (Rattus norvegicus),residual activity [3],residual activity [4],Inhibition (BT-20 [5]),RBA [6],Antagonism (MCF7S [7]),EC50 (MCF7S [8]),residual activity [9],residual activity [10],IC30 (BT-20 [11]),residual activity ([10]; values are per cent of control),residual activity [12]
Cc1ccc(C(C#N)=C(c2ccc(O)cc2)c2ccc(O)cc2)cc1,38%,71%,46%,38%,84%,,,,,,,,,
CC(C)Oc1ccc(C(=C(C#N)c2ccccc2)c2ccc(OC(C)C)cc2)cc1,32%,40%,100%,100%,100%,,,,,,,,,
Oc1ccc(C(=C2CCCC2)c2ccc(O)cc2)cc1,6%,100%,40%,42%,,10%,23%,1%,130 nM,,,,,
N#C/C(=C(\c1ccccc1)c1ccc(O)cc1)c1ccc(O)cc1,30%,100%,68%,91%,97%,,,,,,,,,
CC/C(=C(/c1ccccc1)c1ccc(OCCN(C)C)cc1)c1ccccc1,79%,100%,,,36%,,,,,30%,36%,,,
CC(C)Oc1ccc(/C(=C(\C#N)c2ccccc2)c2ccc(O)cc2)cc1,61%,33%,86%,101%,138%,,,,,,,,,
C[C@]12CC[C@@H]3c4ccc(O)cc4CC[C@H]3[C@@H]1CC[C@@H]2O [ESTRADIOL],25%,100%,99%,89%,77%,,,,,,,,,
Oc1ccc(C(=C2CCCCCC2)c2ccc(O)cc2)cc1,16%,96%,93%,71%,,20%,17%,21%,2.65 nM,,,,,
CC(C)C=C(c1ccc(O)cc1)c1ccc(O)cc1,22%,65%,95%,70%,,40%,58%,5%,18 nM,,,8400 nM,,
CCN(CC)CCOc1ccc(C(C#N)=C(c2ccccc2)c2ccccc2)cc1,53%,71%,96%,20%,43%,,,,,,,,,
CCN(CC)CCOc1ccc(/C(=C(\C#N)c2ccccc2)c2ccc(O)cc2)cc1,89%,12%,88%,1%,10%,,,,,,,,,
CC(C)C(Cl)=C(c1ccc(O)cc1)c1ccc(O)cc1,30%,96%,85%,83%,,45%,70%,12%,0.16 nM,,,7600 nM,,
Cc1ccc(/C(=C(/C#N)c2ccccc2)c2ccc(O)cc2)cc1,38%,55%,77%,95%,107%,,,,,,,,,
CCN(CC)CCOc1ccc(/C(=C(/C#N)c2ccccc2)c2ccc(O)cc2)cc1,77%,16%,,,20%,,,,,2%,20%,,,
CN(C)Cc1cc(C(=C(C#N)c2ccccc2)c2ccc(O)c(CN(C)C)c2)ccc1O,36%,31%,,,,,,,,,,,26%,
Cc1ccc(/C(=C(\C#N)c2ccccc2)c2ccc(O)cc2)cc1,60%,53%,,,,,,,,87%,,,119%,87%
COc1ccc(C(=C(C#N)c2ccccc2)c2ccc(OC)cc2)cc1,8%,34%,92%,100%,98%,,,,,,,,,
